Results: ChEMBL document CHEMBL3112407 (Bioorg Med Chem Lett, 2014)

Experiments:
A-431 [1] = assay: cells; type: functional, cell-based; details: Homo sapiens, A-431, 72 h
BT-474 [2] = assay: cells; type: functional, cell-based; details: Homo sapiens, BT-474, 72 h
NCI-H1975 [3] = assay: cells; type: functional, cell-based; details: Homo sapiens, NCI-H1975, 72 h
cells = type: functional, cell-based; details: Homo sapiens, Calu-3, 72 h
NCI-N87 [4] = assay: cells; type: functional, cell-based; details: Homo sapiens, NCI-N87, 72 h
[5] = biological target: T1, Epidermal growth factor receptor (Homo sapiens, UniProt P00533); type: cell-based, KB
T1 sequence (P00533 whole entry): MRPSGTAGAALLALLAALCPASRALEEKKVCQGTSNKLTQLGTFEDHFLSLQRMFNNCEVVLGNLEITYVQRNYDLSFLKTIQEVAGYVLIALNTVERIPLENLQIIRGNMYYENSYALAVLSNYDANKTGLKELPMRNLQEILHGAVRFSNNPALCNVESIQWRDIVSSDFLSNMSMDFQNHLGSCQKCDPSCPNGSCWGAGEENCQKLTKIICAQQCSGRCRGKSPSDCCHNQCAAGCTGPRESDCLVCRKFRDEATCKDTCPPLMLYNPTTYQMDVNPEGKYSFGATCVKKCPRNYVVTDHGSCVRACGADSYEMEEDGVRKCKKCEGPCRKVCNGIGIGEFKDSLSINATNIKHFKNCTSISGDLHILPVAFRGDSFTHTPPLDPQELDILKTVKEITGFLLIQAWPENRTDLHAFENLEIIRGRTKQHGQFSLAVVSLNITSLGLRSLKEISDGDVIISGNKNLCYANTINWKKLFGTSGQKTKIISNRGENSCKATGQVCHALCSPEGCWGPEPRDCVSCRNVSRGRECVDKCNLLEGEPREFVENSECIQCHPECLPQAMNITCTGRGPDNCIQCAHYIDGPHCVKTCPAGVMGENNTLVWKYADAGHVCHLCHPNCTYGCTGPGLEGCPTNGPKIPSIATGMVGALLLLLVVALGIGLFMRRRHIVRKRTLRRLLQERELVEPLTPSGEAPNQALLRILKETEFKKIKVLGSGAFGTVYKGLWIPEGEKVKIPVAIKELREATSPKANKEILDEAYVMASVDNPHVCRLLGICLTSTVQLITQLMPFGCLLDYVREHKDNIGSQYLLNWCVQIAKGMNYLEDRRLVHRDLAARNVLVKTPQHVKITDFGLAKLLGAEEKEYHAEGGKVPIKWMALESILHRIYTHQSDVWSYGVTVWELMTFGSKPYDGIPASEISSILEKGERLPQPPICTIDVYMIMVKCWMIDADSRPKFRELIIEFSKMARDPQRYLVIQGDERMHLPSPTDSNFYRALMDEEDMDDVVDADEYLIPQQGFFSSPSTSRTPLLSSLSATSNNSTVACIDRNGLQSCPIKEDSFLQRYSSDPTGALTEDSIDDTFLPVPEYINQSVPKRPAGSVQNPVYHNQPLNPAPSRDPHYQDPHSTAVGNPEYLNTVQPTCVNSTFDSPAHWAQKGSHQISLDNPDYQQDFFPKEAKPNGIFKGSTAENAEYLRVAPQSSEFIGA

[6] = biological target: Receptor tyrosine-protein kinase erbB-2 (Homo sapiens, UniProt P04626); assay: Inhibition of HER2 (unknown origin) after 10 mins
Receptor tyrosine-protein kinase erbB-2, sequence (P04626 whole entry): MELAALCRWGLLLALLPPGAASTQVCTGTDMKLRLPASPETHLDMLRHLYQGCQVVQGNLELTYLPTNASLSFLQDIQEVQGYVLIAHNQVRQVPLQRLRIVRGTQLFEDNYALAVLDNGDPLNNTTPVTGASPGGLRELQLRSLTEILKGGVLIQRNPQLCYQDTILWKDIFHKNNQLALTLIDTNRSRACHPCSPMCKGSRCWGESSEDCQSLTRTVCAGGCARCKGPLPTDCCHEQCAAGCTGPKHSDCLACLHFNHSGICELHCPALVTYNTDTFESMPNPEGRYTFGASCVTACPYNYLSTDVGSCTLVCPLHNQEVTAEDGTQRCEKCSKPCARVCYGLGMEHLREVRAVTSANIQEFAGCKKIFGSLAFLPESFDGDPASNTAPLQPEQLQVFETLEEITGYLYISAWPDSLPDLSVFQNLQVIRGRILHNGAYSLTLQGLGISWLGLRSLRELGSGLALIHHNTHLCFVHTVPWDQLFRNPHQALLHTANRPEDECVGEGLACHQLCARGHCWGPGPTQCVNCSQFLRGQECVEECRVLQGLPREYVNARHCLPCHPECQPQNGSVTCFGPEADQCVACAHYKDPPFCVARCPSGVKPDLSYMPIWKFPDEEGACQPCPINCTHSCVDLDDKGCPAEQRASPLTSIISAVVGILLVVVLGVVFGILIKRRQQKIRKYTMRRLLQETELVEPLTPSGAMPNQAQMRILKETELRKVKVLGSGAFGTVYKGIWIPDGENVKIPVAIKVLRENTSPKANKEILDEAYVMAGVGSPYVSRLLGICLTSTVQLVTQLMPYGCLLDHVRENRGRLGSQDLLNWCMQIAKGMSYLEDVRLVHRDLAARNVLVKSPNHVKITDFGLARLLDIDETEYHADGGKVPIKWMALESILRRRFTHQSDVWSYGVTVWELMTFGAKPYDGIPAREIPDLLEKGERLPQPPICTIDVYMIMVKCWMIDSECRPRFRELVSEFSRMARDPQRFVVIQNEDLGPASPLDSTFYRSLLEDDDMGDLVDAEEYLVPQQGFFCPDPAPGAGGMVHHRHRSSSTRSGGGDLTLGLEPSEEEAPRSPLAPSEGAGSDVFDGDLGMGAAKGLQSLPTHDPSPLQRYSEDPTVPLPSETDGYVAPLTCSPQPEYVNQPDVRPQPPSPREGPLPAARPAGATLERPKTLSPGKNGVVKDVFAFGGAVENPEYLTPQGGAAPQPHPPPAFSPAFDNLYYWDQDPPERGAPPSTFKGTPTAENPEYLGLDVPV

[7] = biological target: T1, Epidermal growth factor receptor
BT-474 [8] = assay: Ratio of erlotinib IC50 to compound IC50 for human BT474 cells; type: functional
How it was run: (§1)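 MTT growth assay: cells in ATCC-recommended medium with 10% FBS, seeded at 5.0 × 10³ cells/well, adhered overnight at 37 °C, 5% CO₂. Compound added, then 72 h incubation. MTT added for 4 h. Absorbance read at 550 nm, corrected at 690 nm. IC₅₀ from nonlinear regression of concentration–response data. Ratio is the reference-drug IC₅₀ over the compound IC₅₀ from this assay.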

BT-474 [9] = assay: Ratio of gefitinib IC50 to compound IC50 for human BT474 cells; type: functional
How it was run: as §1

NCI-N87 [10] = assay: Ratio of gefitinib IC50 to compound IC50 for human NCI-N87 cells; type: functional
How it was run: as §1

Calu-3 [11] = assay: Ratio of erlotinib IC50 to compound IC50 for human Calu3 cells; type: functional
How it was run: as §1

A-431 [12] = assay: Ratio of erlotinib IC50 to compound IC50 for human A431 cells; type: functional
How it was run: as §1

NCI-H1975 [13] = assay: Ratio of erlotinib IC50 to compound IC50 for human NCI-H1975 cells; type: functional
How it was run: as §1

A-431 [14] = assay: Ratio of gefitinib IC50 to compound IC50 for human A431 cells; type: functional
How it was run: as §1

NCI-H1975 [15] = assay: Ratio of gefitinib IC50 to compound IC50 for human NCI-H1975 cells; type: functional
How it was run: as §1

Calu-3 [16] = assay: Ratio of gefitinib IC50 to compound IC50 for human Calu3 cells; type: functional
How it was run: as §1

NCI-N87 [17] = assay: Ratio of erlotinib IC50 to compound IC50 for human NCI-N87 cells; type: functional
How it was run: as §1

Row | Compound | IC50 (A-431 [1]) [nM] | IC50 (BT-474 [2]) [nM] | IC50 (NCI-H1975 [3]) [nM] | IC50 (cells) [nM] | IC50 (NCI-N87 [4]) [nM] | IC50 [5] [nM] | IC50 [6] [nM] | IC50 [7] [nM] | Ratio IC50 (BT-474 [8]) | Ratio IC50 (BT-474 [9]) | Ratio IC50 (NCI-N87 [10]) | Ratio IC50 (Calu-3 [11]) | Ratio IC50 (A-431 [12]) | Ratio IC50 (NCI-H1975 [13]) | Ratio IC50 (A-431 [14]) | Ratio IC50 (NCI-H1975 [15]) | Ratio IC50 (Calu-3 [16]) | Ratio IC50 (NCI-N87 [17])
1 | C#Cc1cccc(Nc2ncnc3cc4c(cc23)N(C(=O)/C=C/CN2CCN(C)CC2)CCCO4)c1 | > 10000 | > 10000 | > 10000 | > 10000 | > 10000 | > 10000 |  |  |  |  |  |  |  |  |  |  |  | 
2 | C#Cc1cccc(Nc2ncnc3cc4c(cc23)N(C(=O)/C=C/CN(C)C)CCCO4)c1 | 1750 | > 10000 | 1860 | > 10000 | > 10000 | > 10000 |  |  |  |  |  |  |  |  |  |  |  | 
3 | C#Cc1cccc(Nc2ncnc3cc4c(cc23)N(C(=O)/C=C/CN2CCCCC2)CCO4)c1 | 340 | 870 | 870 | 550 | 160 | 42 | 290 | 4 |  |  |  |  |  |  |  |  |  | 
4 | C#Cc1cccc(Nc2ncnc3cc4c(cc23)N(C(=O)/C=C/CN2CCOCC2)CCO4)c1 | 530 | 1390 | 770 | 1010 | 600 | 640 | 930 | 12 |  |  |  |  |  |  |  |  |  | 
5 | C#Cc1cccc(Nc2ncnc3cc4c(cc23)N(C(=O)/C=C/CN2CCCC2)CCCO4)c1 | 1820 | > 10000 | 1740 | > 10000 | > 10000 | > 10000 |  |  |  |  |  |  |  |  |  |  |  | 
6 | C#Cc1cccc(Nc2ncnc3cc4c(cc23)N(C(=O)/C=C/CN(C)C)CCO4)c1 | 230 | 240 | 300 | 140 | 46 | 46 | 250 | 3 | > 42 | 1.5 | 22 | 6.6 | 3.3 | 18 | 2.4 | 33 | 7.1 | > 210
7 | C#Cc1cccc(Nc2ncnc3cc4c(cc23)N(C(=O)/C=C/CN2CCC(C)CC2)CCO4)c1 | 400 | 1380 | 890 | 1670 | 250 | 82 | 330 | 5 |  |  |  |  |  |  |  |  |  | 
8 | C#Cc1cccc(Nc2ncnc3cc4c(cc23)N(C(=O)/C=C/CN(CC)CC)CCO4)c1 | 190 | 550 | 680 | 350 | 150 | 42 | 250 | 5 |  |  |  |  |  |  |  |  |  | 
9 | C#Cc1cccc(Nc2ncnc3cc4c(cc23)N(C(=O)/C=C/CN2CCCCC2C)CCCO4)c1 (stereo not given) | > 10000 | > 10000 | > 10000 | > 10000 | > 10000 | > 10000 |  |  |  |  |  |  |  |  |  |  |  | 
10 | C#Cc1cccc(Nc2ncnc3cc4c(cc23)N(C(=O)/C=C/CN2CCCCC2)CCCO4)c1 | > 10000 | > 10000 | 8590 | > 10000 | > 10000 | > 10000 |  |  |  |  |  |  |  |  |  |  |  | 
11 | C#Cc1cccc(Nc2ncnc3cc4c(cc23)N(C(=O)/C=C/CN(CC)CC)CCCO4)c1 | 2160 | > 10000 | > 10000 | > 10000 | > 10000 | > 10000 |  |  |  |  |  |  |  |  |  |  |  | 
12 | C#Cc1cccc(Nc2ncnc3cc4c(cc23)N(C(=O)/C=C/CN2CCCC2)CCO4)c1 | 110 | 330 | 320 | 710 | 120 | 60 | 230 | 3 |  |  |  |  |  |  |  |  |  | 
13 | C#Cc1cccc(Nc2ncnc3cc4c(cc23)N(C(=O)/C=C/CN2CCCCC2C)CCO4)c1 (stereo not given) | 690 | 1150 | 1230 | 950 | 270 |  | 290 |  |  |  |  |  |  |  |  |  |  | 
14 | C#Cc1cccc(Nc2ncnc3cc4c(cc23)N(C(=O)/C=C/CN2CCOCC2)CCCO4)c1 | > 10000 | > 10000 | > 10000 | > 10000 | > 10000 | > 10000 |  |  |  |  |  |  |  |  |  |  |  | 
15 | C#Cc1cccc(Nc2ncnc3cc4c(cc23)N(C(=O)/C=C/CN2CCC(C)CC2)CCCO4)c1 | > 10000 | > 10000 | > 10000 | > 10000 | > 10000 | > 10000 |  |  |  |  |  |  |  |  |  |  |  | 
16 | C#Cc1cccc(Nc2ncnc3cc4c(cc23)N(C(=O)/C=C/CN2CCN(C)CC2)CCO4)c1 | 480 | 1330 | 1460 | 2060 | 220 | 780 | 1110 | 16 |  |  |  |  |  |  |  |  |  | 
